pKi: −log10 of the molar value. Calls of active or inactive are those of the source. The calls are words filed in the database; no cut-off is given here.
Key:
Mus musculus [1] = assay: Inhibition of SEW2871-induced loss of CD69 expression in single positive CD4+ thymocytes in thymic medulla of C57BL1/6J mouse at 10 mg/kg, ip by FACS method; assay type: functional, organism-based; set-up: dose 10 mg/kg
In short: (§1)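 Mice received oral SEW2871 (20 mg/kg) with or without i.p. antagonist (10 mg/kg). Thymi were removed at 5 h and CD69 on single-positive CD4+ thymocytes was measured by flow cytometry. n=3.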

Mus musculus [2] = assay: Effect on CD69 expression in single positive CD4+ thymocytes in thymic medulla of C57BL1/6J mouse at 10 mg/kg, ip by FACS method; assay type: organism-based; set-up: dose 10 mg/kg, route intraperitoneal; details: in vivo; in short: as §1
Mus musculus [3] = assay: Toxicity in ip dosed C57BL1/6J mouse assessed as effect on lymphocyte number at 10 mg/kg, ip; assay type: organism-based; set-up: dose 10 mg/kg, route intraperitoneal; details: in vivo
In short: (§2)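 C57BL6 mice were given antagonist i.p. (10 mg/kg, or 3 mg/kg where stated) at the time of oral SEW2871 (up to 20 mg/kg) or vehicle. At 5 h, EDTA blood was taken for full blood counts and differential counts on a veterinary autoanalyzer calibrated for mouse. Blood lymphocyte data pooled n=12 per group; Student's t-test.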

Mus musculus [4] = assay: Toxicity in ip dosed C57BL1/6J mouse assessed as effect on percentage of lymphocyte within total WBCs counts in peripheral blood at 10 mg/kg, ip; assay type: organism-based; set-up: dose 10 mg/kg, route intraperitoneal; details: in vivo; in short: as §2
Mus musculus [5] = species: Mus musculus; assay: Potentiation of VEGF-induced capillary leakage in Balb/cByJ mouse assessed as skin leakage of Evans blue dye from plasma into interstitial spaces Miles assay; assay type: functional, organism-based; details: Skin of body
In short: (§3)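 Male Balb/cByJ mice (30 g) got i.p. vehicle (10 mM Na2CO3, 2% β-hydroxypropyl-cyclodextran) or antagonist 10 mg/kg, then oral SEW2871 20 mg/kg or vehicle. At 4.5 h, 0.5% Evans blue was given i.v. Intradermal murine VEGF165 (100 ng) or PBS/0.1% BSA was injected in triplicate. After 30 min, skin biopsies were extracted in formamide at 58 °C and read at 565 nm (VEGF minus BSA). ANOVA/Bonferroni.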

Mus musculus [6] = assay: Inhibition of SEW2871-induced lymphocyte egress in C57BL1/6J mouse assessed as blood lymphocyte sequestration at 10 to 20 mg/kg, ip; assay type: functional, organism-based; in short: as §2
[7] = biological target: Sphingosine 1-phosphate receptor 3 (Homo sapiens) (UniProt Q99500); assay: Antagonist activity at human S1P3 receptor expressed in CHO cells assessed as inhibition of S1P-induced [35S]GTPgamma binding at 10 uM; assay type: functional, cell-based
Sphingosine 1-phosphate receptor 3 (Homo sapiens), sequence (Q99500 whole entry): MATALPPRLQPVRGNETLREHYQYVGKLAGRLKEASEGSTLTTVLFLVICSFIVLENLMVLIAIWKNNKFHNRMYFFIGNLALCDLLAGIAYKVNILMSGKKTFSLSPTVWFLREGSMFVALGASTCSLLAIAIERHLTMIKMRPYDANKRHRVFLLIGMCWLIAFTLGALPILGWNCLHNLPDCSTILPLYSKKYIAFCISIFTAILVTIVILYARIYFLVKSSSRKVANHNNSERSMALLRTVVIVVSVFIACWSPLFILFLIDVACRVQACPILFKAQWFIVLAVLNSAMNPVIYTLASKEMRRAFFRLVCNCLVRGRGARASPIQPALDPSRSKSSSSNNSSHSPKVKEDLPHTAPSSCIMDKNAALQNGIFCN
In short: (§4)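 Membranes from CHO cells expressing human S1P2, S1P3 or S1P5. [35S]GTPγS binding with serial dilutions of S1P added to membranes (1–10 µg protein per well), with or without 30 min preincubation. Antagonist concentrations were as previously described.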

[8] = biological target: Sphingosine 1-phosphate receptor 3 (Homo sapiens) (UniProt Q99500); assay: Antagonist activity at human S1P3 receptor expressed in CHO cells assessed as inhibition of S1P-induced Akt phosphorylation at 10 uM by Western blot; assay type: functional, cell-based
In short: (§5)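 CHO cells stably expressing human S1P1 or S1P3 were grown to 50% confluence and serum-starved for 16 h. Cells were preincubated 1 h with antagonist at 10 µM, then stimulated 5 min with S1P or SEW2871 in serum-free medium with 0.1% fatty-acid-free BSA. Western blots of lysates gave phospho-ERK1/2 and phospho-Akt band intensities normalized to total ERK1/2 or Akt. n≥3.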

[9] = biological target: T1, Sphingosine 1-phosphate receptor 1 (Homo sapiens, UniProt P21453); assay: Antagonist activity at human S1P1 receptor expressed in CHO cells assessed as inhibition of S1P-induced Akt phosphorylation at 10 uM by Western blot; assay type: functional, cell-based; in short: as §5
T1 sequence (P21453 whole entry): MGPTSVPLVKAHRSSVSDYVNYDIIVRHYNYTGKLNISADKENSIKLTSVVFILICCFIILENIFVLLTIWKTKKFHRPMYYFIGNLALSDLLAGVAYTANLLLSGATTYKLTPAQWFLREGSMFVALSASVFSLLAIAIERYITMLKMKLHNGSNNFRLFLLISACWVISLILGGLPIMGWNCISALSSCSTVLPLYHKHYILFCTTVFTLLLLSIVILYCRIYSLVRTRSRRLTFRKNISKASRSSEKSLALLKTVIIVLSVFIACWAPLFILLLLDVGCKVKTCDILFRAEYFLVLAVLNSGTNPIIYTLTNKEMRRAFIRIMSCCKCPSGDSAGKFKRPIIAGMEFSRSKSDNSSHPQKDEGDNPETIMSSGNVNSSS

Mus musculus [10] = assay: Inhibition of SEW2871-induced lymphopenia in C57BL1/6J mouse at 3 mg/kg, ip; assay type: functional, organism-based; set-up: dose 3 mg/kg; in short: as §2
[11] = biological target: Sphingosine 1-phosphate receptor 2 (Homo sapiens) (UniProt O95136); assay: Agonist activity at human S1P2 receptor expressed in CHO cells assessed as stimulation of [35S]GTPgamma binding at 10 uM; assay type: functional, cell-based; in short: as §4
Sphingosine 1-phosphate receptor 2 (Homo sapiens), sequence (O95136 whole entry): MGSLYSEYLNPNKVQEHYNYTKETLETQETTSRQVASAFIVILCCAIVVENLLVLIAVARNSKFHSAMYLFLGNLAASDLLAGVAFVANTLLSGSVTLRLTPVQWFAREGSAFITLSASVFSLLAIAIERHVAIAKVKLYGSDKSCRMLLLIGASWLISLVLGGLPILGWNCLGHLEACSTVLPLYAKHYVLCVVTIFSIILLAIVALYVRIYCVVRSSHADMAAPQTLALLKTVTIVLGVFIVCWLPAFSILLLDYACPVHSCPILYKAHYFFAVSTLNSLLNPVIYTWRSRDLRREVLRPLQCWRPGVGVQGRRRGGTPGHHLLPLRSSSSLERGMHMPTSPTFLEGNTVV

[12] = biological target: Sphingosine 1-phosphate receptor 5 (Homo sapiens) (UniProt Q9H228); assay: Agonist activity at human S1P5 receptor expressed in CHO cells assessed as stimulation of [35S]GTPgamma binding at 10 uM; assay type: functional, cell-based; in short: as §4
Sphingosine 1-phosphate receptor 5 (Homo sapiens), sequence (Q9H228 whole entry): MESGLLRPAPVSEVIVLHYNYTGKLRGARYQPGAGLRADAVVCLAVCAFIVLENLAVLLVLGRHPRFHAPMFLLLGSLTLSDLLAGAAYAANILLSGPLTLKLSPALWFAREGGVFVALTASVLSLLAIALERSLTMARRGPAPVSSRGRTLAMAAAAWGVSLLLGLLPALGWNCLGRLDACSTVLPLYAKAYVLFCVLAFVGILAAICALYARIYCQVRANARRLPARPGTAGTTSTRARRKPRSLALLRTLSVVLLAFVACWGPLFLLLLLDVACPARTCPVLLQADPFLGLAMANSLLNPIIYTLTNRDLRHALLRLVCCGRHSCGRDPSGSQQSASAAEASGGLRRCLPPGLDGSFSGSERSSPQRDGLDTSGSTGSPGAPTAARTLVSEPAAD

[13] = biological target: Sphingosine 1-phosphate receptor 2 (Homo sapiens) (UniProt O95136); assay: Antagonist activity at human S1P2 receptor expressed in CHO cells assessed as inhibition of S1P-induced [35S]GTPgamma binding at 10 uM; assay type: functional, cell-based; in short: as §4
[14] = biological target: Sphingosine 1-phosphate receptor 3 (Homo sapiens) (UniProt Q99500); assay: Antagonist activity at human S1P3 receptor expressed in CHO cells assessed as inhibition of S1P-induced ERK1/2 phosphorylation at 10 uM by Western blot; assay type: functional, cell-based; in short: as §5
[15] = Plasma concentration in mouse at 10 mg/kg, ip after 5 hrs; assay type: ADME, organism-based; set-up: dose 10 mg/kg, route intraperitoneal
In short: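 Plasma concentration measured by LC-MS in mice 5 h after i.p. injection of 10 mg/kg.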

[16] = biological target: T1, Sphingosine 1-phosphate receptor 1; assay: Antagonist activity at human S1P1 receptor expressed in CHO cells assessed as inhibition of S1P-induced ERK1/2 phosphorylation at 10 uM by Western blot; assay type: functional, cell-based; in short: as §5
[17] = biological target: Sphingosine 1-phosphate receptor 5 (Homo sapiens) (UniProt Q9H228); assay: Antagonist activity at human S1P5 receptor expressed in CHO cells assessed as inhibition of S1P-induced [35S]GTPgamma binding at 10 uM; assay type: functional, cell-based; in short: as §4
[18] = biological target: T1, Sphingosine 1-phosphate receptor 1; assay: Antagonist activity at human S1P1 receptor expressed in CHO cells assessed as inhibition of SEW2871-induced [35S]GTPgamma binding; assay type: functional, cell-based
In short: (§6)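 Membranes from CHO cells stably expressing human S1P1. [35S]GTPγS binding with serial dilutions of S1P or SEW2871 added (1–10 µg protein per well), with or without 30 min antagonist preincubation. Binding was normalized to the percentage induced by maximal S1P. Ki derived from the agonist EC50 shift.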

Mus musculus [19] = assay: Inhibition of SEW2871-induced medullary arrest of T cells in inguinal lymph nodes of BALB/c mouse at 10 mg/kg, iv by FITC-conjugated dextran staining based In vivo two-photon imaging method; assay type: functional, organism-based; set-up: dose 10 mg/kg; details: T-cell
In short: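 Adoptively transferred CFSE-labelled CD4+ T cells in BALB/c mice. Mice were dosed orally with SEW2871 (10 mg/kg), and the inguinal lymph node was imaged by intravital two-photon microscopy 4–6 h later. Medullary sinus labelled with footpad rhodamine-dextran. Antagonist 10 mg/kg given i.v. during imaging; instantaneous T-cell velocities tracked in medulla and cortex.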

Mus musculus [20] = assay: Toxicity in ip dosed C57BL1/6J mouse assessed as induction of spontaneous pulmonary edema by Evan blue dye leakage assay; assay type: organism-based; details: in vivo
[21] = biological target: T1, Sphingosine 1-phosphate receptor 1; assay: Antagonist activity at human S1P1 receptor expressed in CHO cells assessed as inhibition of SEW2871-induced ERK1/2 phosphorylation at 10 uM by Western blot; assay type: functional, cell-based; in short: as §5
Mus musculus [22] = assay: Inhibition of SEW2871-induced lymphocyte maturation in C57BL1/6J mouse assessed as medullary thymocyte phenotypic maturation at 10 to 20 mg/kg, ip; assay type: functional, organism-based; in short: as §1
[23] = biological target: T1, Sphingosine 1-phosphate receptor 1; assay: Antagonist activity at human S1P1 receptor expressed in CHO cells assessed as inhibition of SEW2871-induced Akt phosphorylation at 10 uM by Western blot; assay type: functional, cell-based; in short: as §5
[24] = biological target: T1, Sphingosine 1-phosphate receptor 1; assay: Inhibition of GFP-tagged human S1P1 receptor internalization expressed in HEK293 cells at 10 uM by fluorimetric assay; assay type: cell-based
[25] = biological target: Sphingosine 1-phosphate receptor 3 (Homo sapiens) (UniProt Q99500); assay: Agonist activity at human S1P3 receptor expressed in CHO cells assessed as stimulation of [35S]GTPgamma binding at 10 uM; assay type: functional, cell-based; in short: as §4
Mus musculus [26] = species: Mus musculus; assay: Inhibition of SEW2871-induced protection against VEGF-induced capillary leakage in Balb/cByJ mouse assessed as skin leakage of Evans blue dye from plasma into interstitial spaces by Miles assay; assay type: functional, organism-based; details: Skin of body; in short: as §3
[27] = Plasma clearance in cannulated rat at 1 mg/kg, iv by LC-MS method; assay type: ADME, organism-based; set-up: dose 1 mg/kg, route intravenous
In short: (§7)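 Cannulated rats (n=3) were given 1 mg/kg i.v. Plasma levels were followed by LC-MS to derive half-life, steady-state volume of distribution and plasma clearance.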

[28] = biological target: T1, Sphingosine 1-phosphate receptor 1; assay: Antagonist activity at human S1P1 receptor expressed in CHO cells assessed as inhibition of S1P-induced [35S]GTPgamma binding; assay type: functional, cell-based; in short: as §6
[29] = Half life in cannulated rat at 1 mg/kg, iv by LC-MS method; assay type: ADME, organism-based; set-up: dose 1 mg/kg, route intravenous; details: in vivo; in short: as §7
[30] = Volume of distribution at steady state in cannulated rat at 1 mg/kg, iv by LC-MS method; assay type: ADME, organism-based; set-up: dose 1 mg/kg, route intravenous; details: in vivo, read-out: Vdss; in short: as §7

CCCCCCc1cccc(NC(=O)[C@H](N)CCP(=O)(O)O)c1
inhibition (Mus musculus [1]): Active
Activity (Mus musculus [2]): Non-toxic
Activity (Mus musculus [3]): Non-toxic
Activity (Mus musculus [4]): Non-toxic
Activity (Mus musculus [5]): Active
inhibition (Mus musculus [6]): Active
inhibition [7]: inactive
inhibition [8]: inactive
inhibition [9]: > 70%
inhibition (Mus musculus [10]): Active
Activity [11]: inactive
Activity [12]: inactive
inhibition [13]: inactive
inhibition [14]: inactive
concentration at 5 h [15]: 268 nM
inhibition [16]: > 70%
inhibition [17]: inactive
pKi [18]: 7.74
inhibition (Mus musculus [19]): Active
Activity (Mus musculus [20]): Dose-dependent effect
inhibition [21]: Active
inhibition (Mus musculus [22]): Active
inhibition [23]: Active
inhibition [24]: Active
Activity [25]: inactive
inhibition (Mus musculus [26]): Active
clearance [27]: 4.63 mL/min/kg
pKi [28]: 7.11
half-life [29]: 1.22 h
Vd [30]: 0.46 L/kg

CCCCCCc1cccc(NC(=O)[C@@H](N)CCP(=O)(O)O)c1
inhibition (Mus musculus [6]): inactive
pKi [18]: 5.55
Activity (Mus musculus [20]): Non-toxic
inhibition (Mus musculus [22]): inactive
inhibition (Mus musculus [26]): inactive
pKi [28]: 5.33

— ChEMBL document CHEMBL1221186, “Enhancement of capillary leakage and restoration of lymphocyte egress by a chiral S1P1 antagonist in vivo” (Nat Chem Biol, 2006)
